Assay outcomes (PubChem BioAssay)
Sampled rows, rich in hits. Any-hit rate of the full collection: about 3.3%.
mABHD4 FP: inhibits mouse alpha/beta hydrolase domain 4 | inhibition, % at 8.92 µM | Q8VD66 | 370,000 compounds, 0.54% hits | purified mABHD4, FP-Rh probe fluorescence polarization;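 active means inhibition exceeding the mean over every tested compound plus 3 SD, cut at about 30% in these data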;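 further: 0% = plate median of compound wells and 100% = S159A mutant with DMSO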
Target sequence (Q8VD66 whole entry, looked up, the tested form may be a part): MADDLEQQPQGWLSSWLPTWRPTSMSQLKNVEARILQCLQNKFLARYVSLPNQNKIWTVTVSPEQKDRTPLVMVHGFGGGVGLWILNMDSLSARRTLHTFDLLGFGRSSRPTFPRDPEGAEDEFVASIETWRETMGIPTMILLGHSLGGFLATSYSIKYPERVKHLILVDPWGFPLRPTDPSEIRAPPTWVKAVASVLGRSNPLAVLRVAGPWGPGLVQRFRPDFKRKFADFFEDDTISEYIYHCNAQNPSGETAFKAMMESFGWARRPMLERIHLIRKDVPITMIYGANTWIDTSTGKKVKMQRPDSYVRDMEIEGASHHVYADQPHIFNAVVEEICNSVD
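Assay system: mABHD4 protein; medium: HEPES pH 7.0, NaCl, Pluronic buffer; dosing: 8.92 µM, single dose; schedule: 45 min + 60 min at 25 °C; signal: FP readout, ex 525 nm / em 598 nm; read-out: normalized percent inhibition of probe labeling; repeats: single replicate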
SIAE inh: inhibitors of human sialic acid acetylesterase SIAE; SIAE FP-Rh probe binding, fluorescence polarization; inhibition, % at 9.66 µM; 370,000 compounds, 0.69% hits;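 active means inhibition above a cutoff: mean of compounds within the control limits plus 3 SD of those, cut at about 17% in these data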;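 further: 0% = plate median of compound wells and 100% = probe without SIAE protein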
PRMT1 FP inh: PRMT1 (human) inhibition, primary screen | 370,000 compounds, 1.3% hits | inhibition, % at 2.79 µM | recombinant PRMT1, activity-based probe fluorescence polarization | Q99873;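 active means inhibition above about 21% made by adding two undisclosed values, limit read from the data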
Target sequence (Q99873 whole entry, looked up): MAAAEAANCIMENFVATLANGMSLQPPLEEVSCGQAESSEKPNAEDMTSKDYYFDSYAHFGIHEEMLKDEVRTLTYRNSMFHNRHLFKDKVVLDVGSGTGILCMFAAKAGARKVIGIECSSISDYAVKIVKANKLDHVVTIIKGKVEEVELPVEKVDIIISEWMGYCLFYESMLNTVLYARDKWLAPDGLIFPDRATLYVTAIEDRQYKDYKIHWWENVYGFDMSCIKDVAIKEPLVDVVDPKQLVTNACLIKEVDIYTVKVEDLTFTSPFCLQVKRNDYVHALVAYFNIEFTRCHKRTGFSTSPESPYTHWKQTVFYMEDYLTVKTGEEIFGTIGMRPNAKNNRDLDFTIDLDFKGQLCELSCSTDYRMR
rCAG RNA binder: molecules binding r(CAG) RNA repeats; r(CAG) RNA repeat, TO-PRO-1 dye displacement fluorescence; inhibition, % at 3 µM; 370,000 compounds, 1.3% hits; AID 651821;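 active means inhibition above the plate cutoff, the mean of all test compounds on that plate plus 3 SD, cut at about 35% in these data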;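 further: 0% = DMSO alone and 100% = 100 µM mitoxantrone as full dye displacement; higher means more dye released from RNA so lower well fluorescence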
TCR-CD3 inh: inhibitors of human TCR-CD3 interaction; inhibition, % at 9.4 µM; 360,000 compounds, 0.37% hits; TAMRA-labeled TCR probe fluorescence, biochemical; in the data active means inhibition above about 19%;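 further: recombinant mutant TCR 2C K166C tagged with TAMRA read by polarization; 0% = receptor in buffer alone and 100% = receptor with positive control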
rCAG binder conf: r(CAG) RNA repeat binding, confirmation; 4,300 compounds, 70% hits; inhibition, % at 3 µM; shares compounds with rCAG RNA binder; AID 652065; TO-PRO-1 dye displacement fluorescence;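 active means inhibition above a per-plate cutoff, the mean inhibition of sample wells plus 3 SD, cut at about 35% in these data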;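 further: loss of TO-PRO-1 fluorescence as compound displaces dye from 1x1 AA loop RNA; 0% = DMSO only wells and 100% = 100 µM mitoxantrone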
dCAG dye counter: disrupts DNA CAG TO-PRO-1 complex, flagging rCAG hits; shares compounds with rCAG RNA binder; d(CAG) DNA oligo TO-PRO-1 dye displacement, fluorescence; inhibition, % at 3 µM; 4,300 compounds, 94% hits; AID 652068;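 active means inhibition above its plate's cutoff, the mean test-well inhibition plus 3 SD, cut at about 4.8% in these data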;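 further: 0% = DNA dye mix with DMSO and 100% = 100 µM mitoxantrone; hits displace the dye from DNA and so lower well fluorescence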
DNA CAG DR: DNA CAG dye complex inhibition, dose response counter-screen | shares compounds with rCAG RNA binder | DNA CAG/GTC duplex TO-PRO-1 dye displacement fluorescence | IC50, µM | 250 compounds, 20% hits | AID 686960; in the data active means IC50 below about 10 µM
The depositor's hits bear a star; i = inactive; · = no result given.

SMILES | mABHD4 FP | SIAE inh | PRMT1 FP inh | rCAG RNA binder | TCR-CD3 inh | rCAG binder conf | dCAG dye counter | others
CC(C)(C)N(Cc1cn(Cc2ccccc2)nn1)S(=O)(=O)c1ccc(N2CCCCC2)cc1Br | -9.7 | -4.3 | -0.7 | 4.5 | · | · | ·
COCCCN1C(=O)[C@H](CC(=O)NCCCCc2ccccc2)[C@]2(C(=O)OC)CCCCC=C12 | -4.4 | 1.3 | 0.2 | -0.9 | · | · | ·
O=C(Cc1ccsc1)OCC(=O)c1ccccc1 | -3.4 | 1.3 | -1.1 | 5.2 | 5.1 | · | ·
CC(=O)c1c(O)c(C)c(O)c2c1OC1=CC(=O)C(C(C)=O)C(=O)[C@@]12C (stereo partly specified) | 0.8 | 1.9 | 2.8 | 41.7* | -11.7 | 14.2 | 3.2
CN1CCN(c2ccc3c(c2)Oc2ccccc2CN(Cc2cn(Cc4ccc(F)cc4)nn2)S3(=O)=O)CC1 | -1.4 | -2.7 | -0.2 | 0.8 | · | · | ·
Cc1ccc2c(c1)-c1c(cnn1CC(=O)N(Cc1ccco1)C1CCCCC1)CO2 | -5.5 | -4.1 | 0.7 | 3.6 | -0.2 | · | ·
Cc1ccc(-c2ccc(/C=N/NC(=S)Nc3ccccc3)o2)cc1[N+](=O)[O-] | -3.9 | 15.2 | 1.9 | 42.5* | 3.8 | 34.0 | 15.9*
CCc1nnc(NS(=O)(=O)c2ccc(NCc3cc(Cl)ccc3O)cc2)s1 | -22.0 | -0.4 | 2.7 | 65.0* | -2.5 | 46.2* | 14.4*
COc1cccc(/C=C2\SC(=S)NC2=O)c1OS(=O)(=O)c1ccc(NC(C)=O)cc1 | -2.3 | -24.6 | 0.1 | 69.1* | 3.0 | 32.4 | 9.3*
COc1cc(NCCCCC(C)N)c2nccc(C)c2c1 (stereo unspecified) | 19.0 | 8.8 | 3.2 | 13.3 | 4.2 | · | ·
CCOc1ccc(-c2ccc(/C=C3/C(=N)N4C(C)=CSC4=NC3=O)o2)c([N+](=O)[O-])c1 | 16.4 | 10.5 | -0.1 | 48.6* | -2.0 | 31.1 | 12.5*
CCCC[C@H]1C2CC(OC(=O)Nc3cccc(Br)c3)C(C2)[C@H]2CCCCN21 (stereo partly specified) | 1.4 | -4.1 | 1.4 | 4.5 | · | · | ·
CCOC(=O)C1=C(O)/C(=C/c2cc(OC)c(OC)c(OC)c2)SC1=Nc1ccc(OC)cc1 | -7.2 | -4.6 | 0.3 | 7.1 | 8.0 | · | ·
COC(=O)[C@H](CC1(c2cn(S(=O)(=O)CC[Si](C)(C)C)c3ccccc23)C(=O)Nc2ccccc21)NC(=O)OC(C)(C)C (stereo partly specified) | -20.9 | -13.3 | 3.3 | · | · | · | ·
O=C(Nc1ccc(S(=O)(=O)N2CCOCC2)cc1)c1cc(-c2ccccc2O)n[nH]1 | -37.1 | -14.6 | -0.5 | 34.9* | -4.8 | 23.6 | 7.9*
O=C(O)c1ccc(NC(=O)c2cn(-c3ccccc3)nc2-c2cccc(Cl)c2)cc1 | -60.9 | -25.5 | -4.7 | 35.8* | 5.3 | 55.3* | 18.9*
COc1ccc(CCNC2CC(=O)N(C)C2=O)cc1OC (stereo unspecified) | 8.2 | -2.0 | 6.5 | 2.6 | 1.1 | · | ·
C[C@@H]1CCN(C2CC2)S(=O)(=O)c2ccc(N3CC[C@@H](N(C)C)C3)cc2O1 | -0.3 | 1.9 | 0.6 | 4.6 | · | · | ·
O=C1N=c2ccccc2=C1c1sc(Nc2cccc(O)c2)nc1O | 20.3 | 6.6 | 3.0 | 60.5* | 0.9 | 25.6 | 15.0*
CC(C)C1C(=O)N(Cc2cn(CCC3OCCO3)nn2)CCS(=O)(=O)N1Cc1ccc(-c2ccc(F)cc2)cc1 (stereo unspecified) | -10.3 | -1.4 | -0.3 | 4.9 | 2.8 | · | ·
S=c1[nH]nc(-c2cc(-c3ccccc3)n[nH]2)n1/N=C/c1c(Cl)cccc1Cl | 7.8 | -16.1 | 6.2 | 43.5* | -1.9 | 67.7* | 28.9*
Clc1ccc(-c2csc(N3CCOCC3)n2)cc1 | 5.6 | 1.2 | -1.4 | -0.2 | 7.7 | · | ·
CCNC(=O)C1(C)CCCN(C(=O)c2ccc(C(F)(F)F)nc2C)C1 (stereo unspecified) | 1.3 | -2.1 | 7.4 | 0.0 | -3.5 | · | ·
O=C(O)CC/C(=C\c1ccc(N2CCOCC2)c([N+](=O)[O-])c1)c1nc2ccccc2s1 | 6.1 | -3.4 | -2.0 | 48.4* | 7.8 | 66.3* | 24.5*
Cc1nn(-c2ccc(F)cc2)c(Cl)c1/C=C(\CC(=O)O)c1nc2ccccc2s1 | 0.8 | 1.0 | -3.3 | 38.4* | 5.9 | 44.9* | 11.2*
SMILES | mABHD4 FP | SIAE inh | PRMT1 FP inh | rCAG RNA binder | TCR-CD3 inh | rCAG binder conf | dCAG dye counter | others
O=C1NC(c2ccc(-c3ccccc3[N+](=O)[O-])o2)C(C(=O)c2ccccc2)C(O)(C(F)(F)F)N1 (stereo unspecified) | 6.2 | -3.1 | 1.1 | 53.3* | 5.2 | 1.2 | 0.4
C[C@H](CCC(=O)O)[C@H]1CC[C@H]2[C@@H]3[C@H](O)C[C@@H]4C[C@H](O)CC[C@]4(C)[C@H]3CC[C@]12C | 3.8 | -4.7 | 2.4 | 37.5* | 7.6 | 30.6 | 3.7
O=C(Nc1ccc(F)cc1)Nc1nnc(Cc2ccccc2F)s1 | -11.2 | 1.9 | -0.4 | 45.5* | -2.1 | 18.4 | 16.2*
Fc1ccc(-c2n[nH]c(=S)n2N=Cc2ccc(OCc3ccccc3)cc2)cc1 | -8.9 | -0.8 | 14.8 | 66.8* | · | 46.7* | 16.7*
N#Cc1c(-c2cccs2)nc(SCc2ccc(Cl)cc2)[nH]c1=O | -120.7 | -39.0 | 9.9 | 87.2* | -6.9 | 88.1* | 67.8*
COc1ccccc1-n1c(SCC(=O)O)nc2c(sc(=S)n2-c2ccc(Cl)c(C)c2)c1=O | 7.0 | -8.0 | 2.9 | 66.2* | -0.3 | 59.6* | 23.8*
CCCSc1nc(C)c(-c2csc(C(C#N)=C3CCCC3)n2)cc1C#N | 9.8 | -6.6 | 5.2 | 43.9* | -3.1 | 37.5* | 25.2*
CCCc1cc(=O)oc2cc(C)c(CN3CCCC3)c(O)c12 | 19.5 | -7.4 | 3.5 | 36.8* | 5.8 | 24.4 | 11.7*
O=S(=O)(Nc1nc2ccccc2nc1NCCN1CCOCC1)c1cccc(Cl)c1 | 4.4 | 5.0 | -0.2 | 49.1* | -4.5 | 52.5* | 10.4* | DNA CAG DR=>29.9
Cc1ccc(NC(=S)N2CCN(Cc3ccccc3)CC2)cc1 | 5.3 | 1.5 | -2.3 | -2.9 | 1.7 | · | ·
COc1ccccc1Cc1c(-c2ccc(Cl)cc2)nc2ccc(Br)cn12 | -7.2 | -0.6 | 1.9 | 41.7* | -6.5 | 15.9 | 6.8*
Cc1ccc(C)c(NC(=S)N(Cc2ccc(Cl)cc2)Cc2ccc(C(=O)O)cc2)c1 | -11.1 | -5.2 | -0.9 | 44.5* | -1.4 | 49.0* | 14.4*
COC(=O)c1c(NC(=O)C2COc3ccccc3O2)sc2c1CCN(C(=O)OC)C2 (stereo unspecified) | -1.9 | 0.8 | 0.9 | 6.0 | 7.0 | · | ·
CN(CC#CC1=CCCCC1)/C(N)=N/C(=O)OCc1ccccc1 | -6.7 | -0.3 | 2.5 | 0.0 | · | · | ·
CCOC(=O)C1CCCN(c2nc3ccccc3nc2NS(=O)(=O)c2ccc(C)cc2)C1 (stereo unspecified) | -3.0 | 5.6 | -4.4 | 61.8* | -1.1 | 58.2* | 14.6*
